Laboratory results: ChEMBL document CHEMBL4619818, “Mining Public Domain Data to Develop Selective DYRK1A Inhibitors” (ACS Med Chem Lett, 2020)
pIC50, pKd: −log10 of the molar value. Converted amounts (≈) assume the structure as drawn.

Experiments:
[1] = biological target: Cyclin-dependent kinase 2 (Homo sapiens) (UniProt P24941); experiment: Inhibition of CDK2 (unknown origin) at 1 uM by PanQinase assay relative to control
[2] = biological target: T1, Dual specificity tyrosine-phosphorylation-regulated kinase 1A (Homo sapiens, UniProt Q13627); experiment: Inhibition of recombinant human N-terminal Hex-tagged DYRK1A (127 to 485 residues) expressed in Escherichia coli BL21 (DE3) incubated for 1.5 hrs by TR-FRET assay
[3] = biological target: T1, Dual specificity tyrosine-phosphorylation-regulated kinase 1A; experiment: Inhibition of DYRK1A (unknown origin) at 1 uM by PanQinase assay relative to control
[4] = biological target: Dual specificity protein kinase CLK3 (Homo sapiens) (UniProt P49761); experiment: Inhibition of recombinant human full length CLK3 (1 to 490 residues) expressed in bacterial expression system at 1 uM by DiscoverX competition binding assay relative to control
Dual specificity protein kinase CLK3 (Homo sapiens), sequence (P49761 whole entry, looked up, the tested form may be a part): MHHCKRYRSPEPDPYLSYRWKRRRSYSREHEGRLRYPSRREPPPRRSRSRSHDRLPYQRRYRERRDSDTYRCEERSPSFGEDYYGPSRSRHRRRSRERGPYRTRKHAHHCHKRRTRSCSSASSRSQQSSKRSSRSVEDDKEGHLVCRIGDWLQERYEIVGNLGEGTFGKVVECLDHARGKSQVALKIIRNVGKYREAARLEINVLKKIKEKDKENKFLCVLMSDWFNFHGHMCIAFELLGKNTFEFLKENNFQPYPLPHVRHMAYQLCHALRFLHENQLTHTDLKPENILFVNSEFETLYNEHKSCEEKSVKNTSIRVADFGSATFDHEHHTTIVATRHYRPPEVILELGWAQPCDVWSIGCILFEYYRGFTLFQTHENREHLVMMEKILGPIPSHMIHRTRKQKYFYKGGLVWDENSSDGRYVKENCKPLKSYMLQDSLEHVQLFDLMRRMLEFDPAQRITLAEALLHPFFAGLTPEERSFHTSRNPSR
Procedure, shortened: (§1)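 Competition binding assay with test compound at 1 µM inhibitor concentration. Result expressed as percent inhibition, single determination (n=1). The kinome-wide panel also gave a selectivity score, S-Score(40).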

[5] = biological target: Dual specificity tyrosine-phosphorylation-regulated kinase 1B (Homo sapiens) (UniProt Q9Y463); experiment: Inhibition of recombinant human full length DYRK1B (1 to 629 residues) expressed in bacterial expression system at 1 uM by DiscoverX competition binding assay relative to control; procedure, shortened: as §1
Dual specificity tyrosine-phosphorylation-regulated kinase 1B (Homo sapiens), sequence (Q9Y463 whole entry, looked up, the tested form may be a part): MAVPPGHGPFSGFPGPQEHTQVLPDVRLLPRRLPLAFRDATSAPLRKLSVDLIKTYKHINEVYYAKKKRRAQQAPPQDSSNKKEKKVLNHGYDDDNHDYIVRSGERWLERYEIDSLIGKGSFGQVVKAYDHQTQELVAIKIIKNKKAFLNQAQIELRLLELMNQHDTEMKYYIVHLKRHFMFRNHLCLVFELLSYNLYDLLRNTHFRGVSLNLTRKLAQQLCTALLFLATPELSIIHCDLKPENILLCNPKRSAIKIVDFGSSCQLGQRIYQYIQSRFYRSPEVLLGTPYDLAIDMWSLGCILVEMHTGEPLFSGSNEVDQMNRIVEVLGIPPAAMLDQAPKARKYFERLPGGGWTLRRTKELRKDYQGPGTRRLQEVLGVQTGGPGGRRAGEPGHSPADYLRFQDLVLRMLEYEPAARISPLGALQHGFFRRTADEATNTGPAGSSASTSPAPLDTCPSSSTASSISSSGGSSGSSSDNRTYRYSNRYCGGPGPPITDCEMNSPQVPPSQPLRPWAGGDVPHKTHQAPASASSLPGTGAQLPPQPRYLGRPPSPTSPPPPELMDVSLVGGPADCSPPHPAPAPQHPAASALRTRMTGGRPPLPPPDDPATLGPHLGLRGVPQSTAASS

[6] = biological target: Cyclin-dependent kinase 2 (Homo sapiens) (UniProt P24941); experiment: Inhibition of recombinant human full length CDK2 (1 to 298 residues) expressed in bacterial expression system at 1 uM by DiscoverX competition binding assay relative to control; procedure, shortened: as §1
[7] = Efflux ratio of apparent permeability from basolateral to apical side over apical to basolateral side in dog MDCK-MDR1 cells; format: ADME, cell-based, Canis lupus familiaris
Procedure, shortened: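 MDCK cells transfected with human MDR1 gene (Cyprotex assay); permeability coefficient (Papp) measured in both directions, apical to basolateral and basolateral to apical; efflux ratio taken as mean Papp B2A divided by mean Papp A2B.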

[8] = Apparent permeability from apical to basolateral side in dog MDCK-MDR1 cells; format: ADME, cell-based, Canis lupus familiaris
Procedure, shortened: (§2)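 MDCK cells transfected with human MDR1 gene. Apparent permeability coefficient (Papp, 10^-6 cm/s) measured across the cell layer in each direction, apical to basolateral and basolateral to apical. Mean values reported; efflux ratio taken as Papp B2A / Papp A2B.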

[9] = biological target: Dual specificity protein kinase CLK2 (Homo sapiens) (UniProt P49760); experiment: Inhibition of recombinant human partial length CLK2 (144 to 484 residues) expressed in bacterial expression system at 1 uM by DiscoverX competition binding assay relative to control; procedure, shortened: as §1
Dual specificity protein kinase CLK2 (Homo sapiens), sequence (P49760 whole entry, looked up, the tested form may be a part): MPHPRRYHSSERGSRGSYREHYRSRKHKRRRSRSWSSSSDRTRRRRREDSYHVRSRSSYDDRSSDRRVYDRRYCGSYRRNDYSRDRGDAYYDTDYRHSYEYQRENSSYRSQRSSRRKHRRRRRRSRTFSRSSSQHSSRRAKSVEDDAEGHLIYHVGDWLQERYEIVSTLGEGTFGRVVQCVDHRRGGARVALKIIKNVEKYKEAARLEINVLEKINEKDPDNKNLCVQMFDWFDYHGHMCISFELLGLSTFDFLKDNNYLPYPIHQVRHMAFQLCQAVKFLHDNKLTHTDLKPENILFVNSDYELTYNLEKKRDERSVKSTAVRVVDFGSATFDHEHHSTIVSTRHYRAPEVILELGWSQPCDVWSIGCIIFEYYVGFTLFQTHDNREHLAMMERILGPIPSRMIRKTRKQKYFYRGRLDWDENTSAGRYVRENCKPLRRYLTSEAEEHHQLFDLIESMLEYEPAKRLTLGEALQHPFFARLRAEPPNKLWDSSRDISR

[10] = biological target: T1, Dual specificity tyrosine-phosphorylation-regulated kinase 1A; experiment: Inhibition of recombinant human DYRK1A (129 to 509 residues) expressed in mammalian expression system at 1 uM by DiscoverX competition binding assay relative to control; procedure, shortened: as §1
[11] = Metabolic stability in rat liver microsomes assessed as intrinsic clearance; format: ADME, Microsome; conditions: read-out: CLH
Procedure, shortened: (§3)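 Microsomal incubations with human or rat liver microsomes. Intrinsic clearance given in µL/min/mg; values are the mean of n = 2.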

[12] = biological target: Dual specificity protein kinase CLK1 (Homo sapiens) (UniProt P49759); experiment: Inhibition of recombinant human full length CLK1 (1 to 484 residues) expressed in bacterial expression system at 1 uM by DiscoverX competition binding assay relative to control; procedure, shortened: as §1
Dual specificity protein kinase CLK1 (Homo sapiens), sequence (P49759 whole entry, looked up, the tested form may be a part): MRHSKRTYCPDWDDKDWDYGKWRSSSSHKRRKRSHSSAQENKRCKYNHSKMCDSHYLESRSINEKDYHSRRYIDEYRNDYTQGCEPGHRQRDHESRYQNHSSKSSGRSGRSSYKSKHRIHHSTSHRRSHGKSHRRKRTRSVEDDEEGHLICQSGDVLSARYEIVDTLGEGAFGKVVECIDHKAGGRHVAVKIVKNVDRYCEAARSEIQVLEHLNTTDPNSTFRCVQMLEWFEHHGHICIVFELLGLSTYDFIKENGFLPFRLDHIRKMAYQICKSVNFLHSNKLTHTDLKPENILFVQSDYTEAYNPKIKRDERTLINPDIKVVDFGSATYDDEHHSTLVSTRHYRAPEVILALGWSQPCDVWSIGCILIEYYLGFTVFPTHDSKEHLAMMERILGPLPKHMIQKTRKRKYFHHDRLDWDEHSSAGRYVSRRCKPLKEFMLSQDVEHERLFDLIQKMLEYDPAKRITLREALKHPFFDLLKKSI

[13] = Metabolic stability in human liver microsomes assessed as intrinsic clearance; format: ADME, Microsome; conditions: read-out: CLH; procedure, shortened: as §3
[14] = Thermodynamic solubility of compound at pH 6.8; format: physicochemical; conditions: buffer, read-out: Therm_solubility
Procedure, shortened: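 Thermodynamic (intrinsic) solubility by shake-flask method in PBS buffer at pH 6.8. Reported in mg/mL from a single experiment.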

[15] = biological target: Glycogen synthase kinase-3 beta (Homo sapiens) (UniProt P49841); experiment: Inhibition of recombinant human full length GSK3beta (1 to 433 residues) expressed in mammalian expression system at 1 uM by DiscoverX competition binding assay relative to control; procedure, shortened: as §1
Glycogen synthase kinase-3 beta (Homo sapiens), sequence (P49841 whole entry, looked up, the tested form may be a part): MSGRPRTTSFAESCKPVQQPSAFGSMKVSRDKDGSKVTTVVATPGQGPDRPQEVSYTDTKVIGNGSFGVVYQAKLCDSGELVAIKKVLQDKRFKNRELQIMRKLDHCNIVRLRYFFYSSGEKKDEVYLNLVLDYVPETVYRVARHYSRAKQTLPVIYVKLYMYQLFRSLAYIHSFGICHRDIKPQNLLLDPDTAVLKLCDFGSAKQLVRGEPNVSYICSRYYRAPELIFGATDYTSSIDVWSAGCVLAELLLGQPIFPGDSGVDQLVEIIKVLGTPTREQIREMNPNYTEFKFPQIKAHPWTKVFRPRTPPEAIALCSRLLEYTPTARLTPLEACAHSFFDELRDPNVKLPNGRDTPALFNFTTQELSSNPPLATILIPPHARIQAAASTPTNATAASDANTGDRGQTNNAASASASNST

[16] = Apparent permeability from basolateral to apical side in dog MDCK-MDR1 cells; format: ADME, cell-based, Canis lupus familiaris; procedure, shortened: as §2
[17] = biological target: T2, Dual specificity tyrosine-phosphorylation-regulated kinase 2 (Homo sapiens) (UniProt Q92630); experiment: Inhibition of recombinant human full length DYRK2 (1 to 528 residues) expressed in mammalian expression system at 1 uM by DiscoverX competition binding assay relative to control; procedure, shortened: as §1
T2 sequence (whole entry): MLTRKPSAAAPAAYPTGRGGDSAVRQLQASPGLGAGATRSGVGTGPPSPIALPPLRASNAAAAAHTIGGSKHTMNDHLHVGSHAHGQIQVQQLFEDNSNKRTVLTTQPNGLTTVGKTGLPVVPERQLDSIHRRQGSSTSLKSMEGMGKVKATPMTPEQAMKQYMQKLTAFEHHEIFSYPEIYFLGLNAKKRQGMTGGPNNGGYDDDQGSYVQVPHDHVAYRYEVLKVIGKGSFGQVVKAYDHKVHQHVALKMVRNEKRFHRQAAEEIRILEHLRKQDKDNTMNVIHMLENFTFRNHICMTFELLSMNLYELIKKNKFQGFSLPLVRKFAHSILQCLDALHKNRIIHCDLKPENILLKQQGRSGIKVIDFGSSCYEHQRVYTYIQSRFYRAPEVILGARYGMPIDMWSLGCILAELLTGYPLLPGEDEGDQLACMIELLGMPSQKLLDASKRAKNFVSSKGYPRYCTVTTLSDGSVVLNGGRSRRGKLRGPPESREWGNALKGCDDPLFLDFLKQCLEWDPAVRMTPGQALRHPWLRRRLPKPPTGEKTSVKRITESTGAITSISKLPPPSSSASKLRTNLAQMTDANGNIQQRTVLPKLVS

[18] = biological target: T1, Dual specificity tyrosine-phosphorylation-regulated kinase 1A; experiment: Binding affinity to DYRK1A (unknown origin) assessed as dissociation constant measured for 60 to 300 sec by SPR analysis

With CN(c1ccccc1)c1nccc(-c2cnn3ncccc23)n1 the inhibition [1] was 33%, the pIC50 [2] was 6.73 and the inhibition [3] was 79%.

With COc1cccc(Nc2nccc(-c3cnn4ncccc34)n2)c1 [PYRAZOLOPYRIDAZINE 1] the pIC50 [2] was 7.92.

With c1ccc(Nc2nccc(-c3cnn4ncccc34)n2)cc1 the inhibition [1] was 98%, the pIC50 [2] was 7.42 and the inhibition [3] was 97%.

N#Cc1ccc(Nc2nccc(-c3cnn4ncccc34)n2)cc1 showed a pIC50 [2] of 6.99.

With Cc1cccc(N(C)c2nccc(-c3cnn4ncccc34)n2)c1 the inhibition [4] was 6%, the inhibition [5] was 0% and the inhibition [6] was 12%. For the same molecule, the efflux ratio [7] was 0.96, the Papp A→B [8] was 20.9 ×10⁻⁶ cm/s and the inhibition [9] was 59%. The inhibition [10] was 65%, the microsomal CLint [11] was 805 µL/min/mg and the pIC50 [2] was 7.12. The inhibition [12] was 59%, the microsomal CLint [13] was 75 µL/min/mg and the solubility thermodynamic [14] was 10 µg/mL (≈ 31.6 µM). It also gave an inhibition [15] of 4%, a Papp B→A [16] of 20.1 ×10⁻⁶ cm/s and an inhibition [17] of 19%.

In the case of COc1cccc(N(C)c2nccc(-c3cnn4ncccc34)n2)c1, the pIC50 [2] was 7.01.

With N#Cc1cccc(Nc2nccc(-c3cnn4ncccc34)n2)c1 [GW778894X] the pIC50 [2] was 8.30.

In the case of Cc1cccc(Nc2nccc(-c3cnn4ncccc34)n2)c1, the pKd [18] was 8.05 and the pIC50 [2] was 8.15.

COc1ccccc1Nc1nccc(-c2cnn3ncccc23)n1 showed a pIC50 [2] of 6.86.

For Cc1ccccc1Nc1nccc(-c2cnn3ncccc23)n1, the pIC50 [2] was 7.19.
